# Laboratory results published in ChEMBL document CHEMBL1149349, “Identification of novel pyrazole acid antagonists for the EP1 receptor” (Bioorg Med Chem Lett, 2006).
# Columns and labels:
# [1] = target: T1, Prostaglandin E2 receptor EP1 subtype (Homo sapiens, UniProt P34995); assay: Antagonist activity at EP1 receptor expressed in CHO-K1 cells assessed as inhibition of PGE2-stimulated calcium ion mobilization by FLIPR assay; assay type: functional, cell-based
# T1 sequence (P34995 whole entry): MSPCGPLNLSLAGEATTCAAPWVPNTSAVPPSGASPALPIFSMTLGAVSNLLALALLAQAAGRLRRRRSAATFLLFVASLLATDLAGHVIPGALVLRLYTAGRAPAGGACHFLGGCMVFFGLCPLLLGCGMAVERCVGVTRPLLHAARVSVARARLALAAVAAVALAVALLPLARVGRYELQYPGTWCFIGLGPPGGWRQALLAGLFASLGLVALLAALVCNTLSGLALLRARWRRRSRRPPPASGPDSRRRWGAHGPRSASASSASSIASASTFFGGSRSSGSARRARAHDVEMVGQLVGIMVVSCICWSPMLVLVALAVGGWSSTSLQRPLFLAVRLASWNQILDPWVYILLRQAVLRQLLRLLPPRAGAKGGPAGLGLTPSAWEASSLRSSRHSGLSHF
# Procedure, shortened: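 Stably EP1- or EP3-transfected CHO-K1 whole cells loaded with the calcium-sensitive dye Fluo-3. Inhibition of PGE₂-evoked intracellular Ca²⁺ mobilisation measured, reported as pKi.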
# [2] = target: T1, Prostaglandin E2 receptor EP1 subtype; assay: Displacement of [3H]PGE2 from EP1 receptor expressed in CHO-K1 cells; assay type: cell-based
# Procedure, shortened: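 Membranes from cells expressing the receptor, incubated with test compound and [³H]PGE₂ (3 nM final) for 30 min at 30 °C. Bound radioactivity read by liquid scintillation counting. Values are means of at least four experiments.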
# [3] = target: Prostaglandin E2 receptor EP3 subtype (Homo sapiens) (UniProt P43115); assay: Inhibition of PGE2-induced intracellular Ca2+ mobilisation (FLIPR) at EP3 receptor expressed in CHO-K1 cells
# Chain of Prostaglandin E2 receptor EP3 subtype (Homo sapiens) (P43115 whole entry, looked up): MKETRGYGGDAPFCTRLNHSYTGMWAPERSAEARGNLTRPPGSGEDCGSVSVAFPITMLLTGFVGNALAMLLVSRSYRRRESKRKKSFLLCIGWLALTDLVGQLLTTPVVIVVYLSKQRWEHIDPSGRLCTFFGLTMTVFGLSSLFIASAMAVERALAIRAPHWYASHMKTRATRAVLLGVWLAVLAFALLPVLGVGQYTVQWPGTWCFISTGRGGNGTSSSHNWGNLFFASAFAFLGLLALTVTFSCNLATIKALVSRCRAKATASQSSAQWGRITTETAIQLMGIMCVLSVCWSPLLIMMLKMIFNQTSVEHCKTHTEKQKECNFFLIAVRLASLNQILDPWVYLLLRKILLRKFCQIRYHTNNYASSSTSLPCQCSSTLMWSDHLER
# [4] = species: Rattus norvegicus; assay: Activity against Freund's complete adjuvant-induced inflammatory pain in rat; assay type: functional
# [5] = target: Cytochrome P450 3A4 (Homo sapiens, UniProt P08684); assay: Inhibition of CYP450 3A4; assay type: ADME
# Chain of Cytochrome P450 3A4 (P08684 whole entry, canonical isoform): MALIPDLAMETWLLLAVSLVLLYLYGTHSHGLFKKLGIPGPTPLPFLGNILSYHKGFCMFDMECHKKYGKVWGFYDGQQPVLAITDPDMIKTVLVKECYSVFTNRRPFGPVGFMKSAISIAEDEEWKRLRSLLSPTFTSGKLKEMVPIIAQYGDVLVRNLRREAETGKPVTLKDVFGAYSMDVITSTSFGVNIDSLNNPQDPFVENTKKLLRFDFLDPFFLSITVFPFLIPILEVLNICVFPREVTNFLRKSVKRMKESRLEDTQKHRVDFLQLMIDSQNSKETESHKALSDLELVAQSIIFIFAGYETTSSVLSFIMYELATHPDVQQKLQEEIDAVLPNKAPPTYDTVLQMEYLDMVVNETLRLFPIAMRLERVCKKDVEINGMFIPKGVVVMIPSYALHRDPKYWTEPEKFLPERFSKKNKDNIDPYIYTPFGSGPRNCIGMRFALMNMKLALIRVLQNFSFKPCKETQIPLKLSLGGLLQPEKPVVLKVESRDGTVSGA
# Procedure, shortened: (§1)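 In vitro CYP450 inhibition run by the Gentest protocol, with IC₅₀ determined for each isoform.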
# [6] = system: Liver microsomes; assay: Intrinsic clearance in rat liver microsome; assay type: ADME
# [7] = system: Liver microsomes; assay: Intrinsic clearance in human liver microsome; assay type: ADME
# [8] = target: Cytochrome P450 2C19 (Homo sapiens, UniProt P33261); assay: Inhibition of CYP450 2C19; assay type: ADME; procedure, shortened: as §1
# Chain of Cytochrome P450 2C19 (P33261 whole entry): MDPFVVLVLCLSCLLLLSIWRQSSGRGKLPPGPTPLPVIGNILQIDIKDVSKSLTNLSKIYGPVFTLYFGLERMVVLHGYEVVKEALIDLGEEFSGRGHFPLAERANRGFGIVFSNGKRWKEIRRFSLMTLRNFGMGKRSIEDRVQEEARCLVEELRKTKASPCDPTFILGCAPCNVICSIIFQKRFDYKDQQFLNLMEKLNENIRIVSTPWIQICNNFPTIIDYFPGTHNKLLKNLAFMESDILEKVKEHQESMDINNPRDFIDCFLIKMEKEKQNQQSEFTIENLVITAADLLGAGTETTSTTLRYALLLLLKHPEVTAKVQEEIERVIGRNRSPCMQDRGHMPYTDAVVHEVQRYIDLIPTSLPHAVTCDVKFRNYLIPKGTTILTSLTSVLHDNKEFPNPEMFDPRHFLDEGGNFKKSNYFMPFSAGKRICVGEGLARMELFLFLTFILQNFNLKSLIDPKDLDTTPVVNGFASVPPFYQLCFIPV
# [9] = system: Rattus norvegicus; assay: AUC in rat at 3 mg/kg, po; assay type: ADME, organism-based, Plasma; set-up: dose 3 mg/kg, route oral; conditions: in vivo
# Procedure, shortened: (§2)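 Oral dosing with drug levels measured in blood. Cmax, Tmax and AUC normalised to dose were derived from the blood concentration–time profile.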
# [10] = target: Cytochrome P450 2C9 (Homo sapiens, UniProt P11712); assay: Inhibition of CYP450 2C9; assay type: ADME; procedure, shortened: as §1
# Chain of Cytochrome P450 2C9 (P11712 whole entry): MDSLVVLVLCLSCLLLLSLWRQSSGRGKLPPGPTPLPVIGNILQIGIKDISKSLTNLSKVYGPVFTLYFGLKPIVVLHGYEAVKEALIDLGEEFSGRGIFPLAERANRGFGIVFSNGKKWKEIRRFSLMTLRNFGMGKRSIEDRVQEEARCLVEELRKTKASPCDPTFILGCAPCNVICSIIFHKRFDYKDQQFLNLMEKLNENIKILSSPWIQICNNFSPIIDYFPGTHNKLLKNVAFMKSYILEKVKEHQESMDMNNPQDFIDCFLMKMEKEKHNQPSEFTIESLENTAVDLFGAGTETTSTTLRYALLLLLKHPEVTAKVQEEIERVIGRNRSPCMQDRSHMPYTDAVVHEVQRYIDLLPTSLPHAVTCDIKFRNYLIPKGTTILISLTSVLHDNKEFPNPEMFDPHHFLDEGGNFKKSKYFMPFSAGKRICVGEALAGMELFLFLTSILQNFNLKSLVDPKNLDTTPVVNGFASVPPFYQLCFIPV
# [11] = Solubility at pH 7.4; assay type: physicochemical; conditions: buffer
# [12] = target: T2, Cytochrome P450 1A2 (Homo sapiens, UniProt P05177); assay: Inhibition of CYP450 1A2; assay type: ADME; procedure, shortened: as §1
# T2 sequence (P05177 whole entry): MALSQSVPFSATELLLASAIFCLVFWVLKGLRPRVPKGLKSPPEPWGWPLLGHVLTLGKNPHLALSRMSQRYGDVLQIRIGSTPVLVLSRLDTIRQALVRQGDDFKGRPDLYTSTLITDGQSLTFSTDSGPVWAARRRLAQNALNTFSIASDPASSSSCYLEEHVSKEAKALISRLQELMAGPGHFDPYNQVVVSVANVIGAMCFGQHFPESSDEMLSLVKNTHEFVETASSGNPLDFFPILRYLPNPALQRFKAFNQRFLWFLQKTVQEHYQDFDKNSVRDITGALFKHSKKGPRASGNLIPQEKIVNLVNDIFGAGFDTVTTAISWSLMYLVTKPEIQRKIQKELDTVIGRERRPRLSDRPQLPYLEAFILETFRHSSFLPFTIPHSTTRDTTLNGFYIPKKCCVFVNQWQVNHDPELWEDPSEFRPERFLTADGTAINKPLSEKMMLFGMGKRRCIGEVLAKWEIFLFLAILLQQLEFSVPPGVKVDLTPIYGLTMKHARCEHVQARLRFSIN
# [13] = target: Cytochrome P450 2D6 (Homo sapiens, UniProt P10635); assay: Inhibition of CYP450 2D6; assay type: ADME; procedure, shortened: as §1
# Chain of Cytochrome P450 2D6 (P10635 whole entry): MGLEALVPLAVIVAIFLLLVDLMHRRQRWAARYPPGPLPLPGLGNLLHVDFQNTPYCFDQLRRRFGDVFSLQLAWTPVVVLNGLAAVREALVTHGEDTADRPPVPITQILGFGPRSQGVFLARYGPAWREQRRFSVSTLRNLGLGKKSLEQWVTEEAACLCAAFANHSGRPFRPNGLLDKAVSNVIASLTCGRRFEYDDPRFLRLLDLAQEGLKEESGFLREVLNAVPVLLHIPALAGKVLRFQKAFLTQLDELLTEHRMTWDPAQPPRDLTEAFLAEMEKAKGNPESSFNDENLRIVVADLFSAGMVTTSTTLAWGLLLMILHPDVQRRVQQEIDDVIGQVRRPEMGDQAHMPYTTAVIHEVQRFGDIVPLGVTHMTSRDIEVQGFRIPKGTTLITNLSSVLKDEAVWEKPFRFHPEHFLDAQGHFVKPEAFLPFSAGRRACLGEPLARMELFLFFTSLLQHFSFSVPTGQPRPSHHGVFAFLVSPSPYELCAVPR
# [14] = Cmax in rat at 3 mg/kg, po; assay type: ADME, organism-based; set-up: dose 3 mg/kg, route oral; conditions: in vivo; procedure, shortened: as §2
# [15] = system: Rattus norvegicus; assay: AUC/dose in rat at 3 mg/kg, po; assay type: ADME, organism-based, Plasma; set-up: dose 3 mg/kg, route oral; conditions: in vivo; procedure, shortened: as §2
# [16] = Tmax in rat at 3 mg/kg, po; assay type: ADME, organism-based; set-up: dose 3 mg/kg, route oral; conditions: in vivo; procedure, shortened: as §2
# [17] = Distribution coefficient, log D at pH 7.4; assay type: physicochemical; conditions: octanol/water
smiles,measurement,setting,value
O=C(O)c1ccnn1Cc1cc(Br)ccc1OCc1ccccc1,Ki,[1],> 2000 nM
CC(=O)Nc1cc(C(=O)O)nn1Cc1cc(Br)ccc1OCc1ccccc1,Ki,[1],> 2000 nM
Cc1cc(C(=O)O)nn1Cc1cc(Br)ccc1OCc1cccc(Cl)c1,Ki,[1],427 nM
same,IC50,[2],115 nM
Cc1cc(C(=O)O)nn1Cc1cc(Br)ccc1OCc1cccc(Br)c1,Ki,[1],129 nM
same,IC50,[2],17.8 nM
Cc1cc(C(=O)O)nn1Cc1cc(Cl)ccc1OCc1ccc(Cl)cc1Cl,Ki,[3],> 2000 nM
same,Ki,[1],0.55 nM
Cc1cc(C(=O)O)nn1Cc1cc(Cl)ccc1OCc1ccc(F)cc1F,Ki,[3],> 2000 nM
same,Ki,[1],1.12 nM
Cc1cc(C(=O)O)nn1Cc1cc(F)ccc1OCc1ccc(Cl)cc1Cl,Ki,[1],20.4 nM
O=C(O)c1nn(Cc2cc(Br)ccc2OCc2ccccc2)cc1CO,Ki,[1],> 2000 nM
same,IC50,[2],676 nM
O=C(O)c1cncn1Cc1cc(Br)ccc1OCc1ccccc1,Ki,[1],> 2000 nM
O=C(O)c1cnn(Cc2cc(Br)ccc2OCc2ccccc2)c1,Ki,[1],> 2000 nM
O=C(O)c1cc(-c2cccs2)n(Cc2cc(Br)ccc2OCc2ccccc2)n1,Ki,[1],617 nM
same,IC50,[2],195 nM
Cc1cc(C(=O)O)nn1Cc1cc(Br)ccc1OCc1cccc(C(F)(F)F)c1,Ki,[1],1100 nM
same,IC50,[2],309 nM
O=C(O)c1cn(Cc2cc(Br)ccc2OCc2ccccc2)cn1,Ki,[1],> 2000 nM
O=C(O)c1nn(Cc2cc(Br)ccc2OCc2ccccc2)cc1F,Ki,[1],692 nM
same,IC50,[2],123 nM
O=C(O)c1nn(Cc2cc(Br)ccc2OCc2ccccc2)cc1Br,Ki,[1],> 2000 nM
same,IC50,[2],457 nM
Cc1cccc(COc2ccc(Br)cc2Cn2nc(C(=O)O)cc2C)c1,Ki,[1],525 nM
same,IC50,[2],126 nM
Cc1cc(C(=O)O)nn1Cc1cc(Br)ccc1OCc1ccc(C(F)(F)F)cc1,Ki,[1],97.7 nM
same,IC50,[2],35.5 nM
Cc1cc(C(=O)O)nn1Cc1cc(Br)ccc1OCc1ccc(F)cc1,Ki,[1],11.7 nM
same,IC50,[2],7.41 nM
Cc1cc(C(=O)O)nn1Cc1cc(Br)ccc1OCc1cc(C(F)(F)F)cc(C(F)(F)F)c1,Ki,[1],> 2000 nM
same,IC50,[2],5250 nM
Cc1cc(C(=O)O)nn1Cc1cc(Br)ccc1OCc1ccc(C(C)(C)C)cc1,Ki,[1],> 2000 nM
same,IC50,[2],1230 nM
Cc1cc(C(=O)O)nn1Cc1cc(Br)ccc1OCc1ccccc1Cl,Ki,[1],28.8 nM
same,IC50,[2],3.16 nM
O=C(O)c1cccc(-c2sccc2-c2cc(Cl)ccc2OCc2ccccc2)c1,Ki,[1],1.26 nM
same,IC50,[2],3.55 nM
Cc1cn(Cc2cc(Br)ccc2OCc2ccccc2)nc1C(=O)O,Ki,[1],1350 nM
same,IC50,[2],427 nM
O=C(O)c1cn(Cc2cc(Br)ccc2OCc2ccccc2)nn1,Ki,[1],> 2000 nM
CCCCc1cc(C(=O)O)nn1Cc1cc(Br)ccc1OCc1ccccc1,Ki,[1],977 nM
Cc1cc(C(=O)O)nn1Cc1cc(Br)ccc1OCc1ccc(Cl)cc1Cl,Ki,[1],0.49 nM
same,IC50,[2],0.132 nM
Cc1cc(C(=O)O)nn1Cc1cc(Br)ccc1OCc1c(F)cccc1F,Ki,[1],105 nM
same,IC50,[2],14.8 nM
Cc1cc(C(=O)O)nn1Cc1cc(Br)ccc1OCc1ccc(Cl)c(C(F)(F)F)c1,Ki,[1],> 2000 nM
same,IC50,[2],575 nM
O=C(O)c1ccn(Cc2cc(Br)ccc2OCc2ccccc2)n1,Ki,[1],55 nM
same,IC50,[2],9.77 nM
Cc1cc(C(=O)O)nn1Cc1cc(Br)ccc1OCc1cccc([N+](=O)[O-])c1,Ki,[1],339 nM
Cc1cc(C(=O)O)nn1Cc1ccccc1OCc1ccc(Cl)cc1Cl,Ki,[3],> 2000 nM
same,Ki,[1],8.32 nM
Cc1cc(C(=O)O)nn1Cc1cc(Br)ccc1OCc1cc(Cl)cc(Cl)c1,Ki,[1],1120 nM
Cc1cc(C(=O)O)nn1Cc1cc(F)ccc1OCc1ccc(F)cc1F,Ki,[3],> 2000 nM
same,Ki,[1],7.94 nM
O=C(O)c1nn(Cc2cc(Br)ccc2OCc2ccccc2)cc1C(F)(F)F,Ki,[1],> 2000 nM
same,IC50,[2],2570 nM
O=C(O)c1nn(Cc2cc(Br)ccc2OCc2ccccc2)cc1Cl,Ki,[1],> 2000 nM
Cc1cc(C(=O)O)nn1Cc1cc(Br)ccc1OCc1ccc(F)cc1F,Ki,[1],2.63 nM
same,IC50,[2],0.525 nM
Cc1cc(C(=O)O)nn1Cc1cc(Br)ccc1OCc1ccc(Cl)cc1,Ki,[1],8.71 nM
same,IC50,[2],8.71 nM
COc1ccccc1COc1ccc(Br)cc1Cn1nc(C(=O)O)cc1C,Ki,[1],69.2 nM
Cc1cc(C(=O)O)nn1Cc1cc(Br)ccc1OCc1ccccc1,ED50,[4],1.3 mg/kg
same,IC50,[5],> 100000 nM
same,CL,[6],< 0.5 mL/min/g
same,CL,[7],0.6 mL/min/g
same,IC50,[8],> 100000 nM
same,AUC,[9],16.3 µM·h
same,IC50,[10],> 100000 nM
same,solubility,[11],850 µg/mL
same,IC50,[12],21000 nM
same,IC50,[13],> 100000 nM
same,Ki,[1],15.1 nM
same,Cmax,[14],5.69 µM
same,AUC/dose,[15],124 kg·min/L
same,IC50,[2],6.46 nM
same,Tmax,[16],30 min
same,logD,[17],1.15
